Test results reported in ChEMBL document CHEMBL1629555, “Antimalarial activity of phenylthiazolyl-bearing hydroxamate-based histone deacetylase inhibitors” (Antimicrob Agents Chemother, 2008).
Activity calls are given as the source filed them. The rule behind the calls is not given here.

Legend:
[1] = AUC in ICR mouse at 50 mg/kg/day, po by LC/MS analysis; type: ADME, organism-based; parameters: route oral; details: plasma
Summary of the method: (§1)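 Male ICR mice, 8 weeks old, got one 50 mg/kg dose either orally or subcutaneously, with three groups of six mice per route. One mouse per group was killed at 15, 30 and 60 min and at 3, 6 and 24 h. Plasma was deproteinized with 2 volumes of acetonitrile and analysed by LC-MS/MS on a C18 column against 0–500 ng/ml standards, with parent and acid metabolite measured in the same sample. Each six-mouse group was treated as one "animal" and fitted to a two-compartment model. AUC was taken by the linear trapezoidal rule extrapolated to infinity, and Cmax and Tmax were read per "animal".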

[2] = tested on: Plasmodium berghei; assay: Antimalarial activity against Plasmodium berghei infected in mouse assessed as parasitemia level at split dose of 130 mg/kg/day, po for 7 days measured on day 6 relative to control; type: functional
[3] = AUC in ICR mouse at 50 mg/kg/day, sc by LC/MS analysis; type: ADME, organism-based; parameters: route subcutaneous; details: plasma; summary of the method: as §1
[4] = tested on: Plasmodium falciparum; assay: Antimalarial activity against chloroquine-resistant Plasmodium falciparum FVO infected in Aotus lemurinus leminurus monkey assessed as reduction in parasitemia at 32 mg/kg/day, po for 3 days; type: functional, organism-based
[5] = tested on: Plasmodium berghei; assay: Antimalarial activity against Plasmodium berghei infected in mouse assessed as effect on cure rate at 160 mg/kg/day for 3 days measured on day 6 in presence of 2 mg/kg/day chloroquine; type: functional, organism-based
Summary of the method: (§2)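 Mice were infected ip with 10^6 P. berghei-parasitized erythrocytes. The compound was given orally once daily on days 3, 4 and 5 post-infection in hydroxyethylcellulose-Tween 20 vehicle, alone or together with chloroquine, with 5 mice per dose group. Parasitemia (%) was read on days 3 and 6, and cures were counted as animals cured out of 5.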

[6] = tested on: Plasmodium berghei; assay: Antimalarial activity against Plasmodium berghei infected in mouse assessed as effect on cure rate at single dose of 80 mg/kg/day, po for 3 days; type: functional, organism-based
Summary of the method: (§3)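 Mice were infected ip with 10^6 P. berghei-parasitized erythrocytes. The compound was given in hydroxyethylcellulose-Tween 20 vehicle, 5 mice per group, starting on day 3 post-infection. Regimens were once-daily or split daily oral doses over 3 days, subcutaneous dosing, or dosing over 7 days. Read-outs were posttreatment parasitemia on day 6 as a fraction of controls and the number of mice cured.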

[7] = tested on: Plasmodium falciparum; assay: Antimicrobial activity against Plasmodium falciparum W2 at […] in presence of 4 mg/kg chloroquine; type: functional
[8] = tested on: Plasmodium berghei; assay: Antimalarial activity against Plasmodium berghei infected in mouse assessed as parasitemia level at 12.8 mg/kg/day for 3 days measured on day 3 in presence of 16 mg/kg/day chloroquine (reference value: 0.46%); type: functional; summary of the method: as §2
[9] = tested on: Mus musculus; assay: Toxicity in Plasmodium berghei-infected mouse assessed as mortality at split dose of 320 mg/kg/day, po for 3 days; type: organism-based; parameters: route oral; details: in vivo, 72 h
[10] = tested on: Plasmodium berghei; assay: Antimalarial activity against Plasmodium berghei infected in mouse assessed as effect on cure rate at 12.8 mg/kg/day for 3 days measured on day 6 in presence of 16 mg/kg/day chloroquine; type: functional, organism-based; summary of the method: as §2
[11] = tested on: Plasmodium falciparum; assay: Antimicrobial activity against Plasmodium falciparum D6 infected in Aotus lemurinus lemurinus monkey at […] in presence of azithromycin; type: functional
[12] = tested on: Plasmodium berghei; assay: Antimalarial activity against Plasmodium berghei infected in mouse assessed as parasitemia level at 0.32 mg/kg/day for 3 days measured on day 3 (reference value: 0.46%); type: functional
[13] = tested on: Plasmodium berghei; assay: Antimalarial activity against Plasmodium berghei infected in mouse assessed as parasitemia level at 0.32 mg/kg/day for 3 days measured on day 3 in presence of 4 mg/kg/day chloroquine (reference value: 0.46%); type: functional
[14] = Half life in ICR mouse at 50 mg/kg/day, sc by LC/MS analysis; type: ADME, organism-based; parameters: route subcutaneous; details: in vivo; summary of the method: as §1
[15] = Cytotoxicity against mouse RAW264.7 cells by MTT assay; type: cell-based; details: read-out: LD50 (the source's name)
Summary of the method: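 LC50 in RAW macrophages was determined by MTT assay, given as the mean of 2–4 experiments with range. Selectivity index = RAW LC50 / lowest P. falciparum IC50.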

[16] = tested on: Plasmodium berghei; assay: Antimalarial activity against Plasmodium berghei infected in mouse assessed as effect on cure rate at split dose of 80 mg/kg/day, po for 3 days; type: functional, organism-based; summary of the method: as §3
[17] = tested on: Plasmodium berghei; assay: Antimalarial activity against Plasmodium berghei infected in mouse assessed as parasitemia level at 52 mg/kg/day for 3 days measured on day 3 in presence of 64 mg/kg/day chloroquine (reference value: 0.46%); type: functional; summary of the method: as §2
[18] = tested on: Plasmodium berghei; assay: Antimalarial activity against Plasmodium berghei infected in mouse assessed as effect on cure rate at 320 mg/kg/day for 3 days; type: functional, organism-based; summary of the method: as §2
[19] = Tmax in ICR mouse at 50 mg/kg/day, po by LC/MS analysis; type: ADME, organism-based; parameters: route oral; details: in vivo; summary of the method: as §1
[20] = tested on: Plasmodium berghei; assay: Antimalarial activity against Plasmodium berghei infected in mouse assessed as parasitemia level at split dose of 320 mg/kg/day, po for 3 days measured on day 6 relative to control; type: functional
Summary of the method: (§4)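 Blood-stage P. berghei model: mice inoculated ip with 10^6 parasitized erythrocytes. Oral treatment for 3 days, with the daily dose split, in hydroxyethylcellulose-Tween 20 vehicle. Day-6 parasitemia expressed as a fraction of control parasitemia.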

[21] = tested on: Plasmodium berghei; assay: Antimalarial activity against Plasmodium berghei infected in mouse assessed as effect on cure rate at 32 mg/kg/day for 3 days; type: functional, organism-based; summary of the method: as §2
[22] = tested on: Plasmodium berghei; assay: Antimalarial activity against Plasmodium berghei infected in mouse assessed as parasitemia level at 52 mg/kg/day for 3 days measured on day 6 in presence of 64 mg/kg/day chloroquine; type: functional; summary of the method: as §2
[23] = tested on: Plasmodium berghei; assay: Antimalarial activity against Plasmodium berghei infected in mouse assessed as parasitemia level at 3.2 mg/kg/day for 3 days measured on day 6 (reference value: 37%); type: functional
[24] = tested on: Plasmodium berghei; assay: Antimalarial activity against Plasmodium berghei infected in mouse assessed as parasitemia level at 3.2 mg/kg/day for 3 days measured on day 3 (reference value: 0.46%); type: functional
[25] = tested on: Plasmodium falciparum; assay: Antimicrobial activity against Plasmodium falciparum D6 infected in Aotus lemurinus lemurinus monkey at […] in presence of mefloquine; type: functional
[26] = tested on: Plasmodium berghei; assay: Antimalarial activity against Plasmodium berghei infected in mouse assessed as parasitemia level at split dose of 80 mg/kg/day, po for 3 days measured on day 6 relative to control; type: functional; summary of the method: as §4
[27] = tested on: Plasmodium berghei; assay: Antimalarial activity against Plasmodium berghei infected in mouse assessed as parasitemia level at 32 mg/kg/day for 3 days measured on day 3 in presence of 3.6 mg/kg/day chloroquine (reference value: 0.46%); type: functional; summary of the method: as §2
[28] = tested on: Plasmodium falciparum; assay: Antimalarial activity against chloroquine-resistant Plasmodium falciparum FVO infected in Aotus lemurinus leminurus monkey assessed as reduction in parasitemia at 8 mg/kg/day, po for 3 days; type: functional, organism-based
[29] = tested on: Plasmodium berghei; assay: Antimalarial activity against Plasmodium berghei infected in mouse assessed as parasitemia level at 160 mg/kg/day for 3 days measured on day 3 (reference value: 0.46%); type: functional; summary of the method: as §2
[30] = tested on: Plasmodium berghei; assay: Antimalarial activity against Plasmodium berghei infected in mouse assessed as effect on cure rate at split dose of 320 mg/kg/day, po for 3 days; type: functional, organism-based; summary of the method: as §3
[31] = tested on: Mus musculus; assay: Toxicity in Plasmodium berghei-infected mouse assessed as mortality at single dose of 20 mg/kg/day, po for 3 days; type: organism-based; parameters: route oral; details: in vivo, 72 h
[32] = tested on: Plasmodium berghei; assay: Antimalarial activity against Plasmodium berghei infected in mouse assessed as parasitemia level at 32 mg/kg/day for 3 days measured on day 3 (reference value: 0.46%); type: functional; summary of the method: as §2

## Nc1cccc(-c2csc(NC(=O)CCCCCCC(=O)NO)n2)c1
[1]
  AUC: 3690 ng·h/mL
[2]
  fold change (FC): 0.01
[3]
  AUC: 3600 ng·h/mL
[4]
  inhibition: Active
[5]
  Activity: inactive
[6]
  Activity: inactive
[7]
  fractional inhibitory concentration index (FICI): 1.9
[8]
  Activity: 0.52%
[9]
  Activity: Non-toxic
[10]
  Activity: inactive
[11]
  fractional inhibitory concentration index (FICI): 1.7
[12]
  Activity: 0.62%
[13]
  Activity: 0.72%
[14]
  half-life: 8.5 h
[15]
  CC50: 0.6 µM
[16]
  Activity: inactive
[17]
  Activity: 0.48%
[18]
  Activity: inactive
[19]
  Tmax: 0.83 h
[20]
  fold change (FC): 0.004
[21]
  Activity: inactive
[22]
  Activity: 0%
[23]
  Activity: 40%
[24]
  Activity: 0.64%
[25]
  fractional inhibitory concentration index (FICI): 2.2
[26]
  fold change (FC): 0.05
[27]
  Activity: 0.44%
[28]
  inhibition: inactive
[29]
  Activity: 0.64%
[30]
  Activity: inactive
[31]
  Activity: Non-toxic
[32]
  Activity: 0.38%
